The values that follow come from the EternaBench riboswitch data.

The subject of the data set is MS2 coat protein. Kind of data set: apparent Kd, MS2 coat protein; higher = weaker binding; RNA-MaP array; theophylline 2 mM where present. A digest of the protocol:
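The apparent Kd is reported as the median of filtered per-cluster binding-curve fits. To get these curves, designs transcribed by stalled E. coli RNA polymerase on Illumina sequencing-chip clusters were titrated with SNAP-549-labelled MS2 coat protein from 0.7 or 1.5 nM, doubling to 3 µM. Titrations were run without and then with constant ligand in 100 mM Tris-HCl pH 7.5, 80 mM KCl, 4 mM MgCl2, BSA, DTT, yeast tRNA and Tween-20, and green signal was normalised to red-channel RNA signal and control-cluster median Fmax.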

Setting [1] is: designed as: ON switch for theophylline, no ligand.
Setting [2] is: ligand present: theophylline, designed as: ON switch for theophylline.
[3] abbreviates: designed as: OFF switch for theophylline, no ligand.
The mark [4] stands for this setting: ligand present: theophylline, designed as: OFF switch for theophylline.

Regarding “GAUCCUCGUACGGAUACCAGCGACUAACAUGAGGAUCACCCAUGUGAUAAAGAAAAUAUUUGCCCUUGGCAGCCGAAUAGAUAGU”, the apparent Kd (in general, a dissociation constant that holds for the conditions of the assay) runs as follows: under setting [1], 72.7 nM; under setting [2], 34.9 nM.

On to “UUAUCUAUAUUCGAUACCAGUACCCUGGCCGCAAAUCCUAACAUGAGGAUCACCCAUGUGUACCCUUGGCAGCGGGUAUGGGUUU”, for which the “apparent Kd” value turned out to be 23.2 nM under setting [3] and 88.8 nM under setting [4].

In the case of “ACGUCACGUUUACUCGUGGUUUCGUUCGAUACCAGUAGCGAGAGUUACCCUUGGCAGCGACAUGAGGAUCACCCAUGUACGAAGA”, the “apparent Kd” value stood at 13.1 nM under setting [3] and 27.2 nM under setting [4].

Take “UGACAUUGCUCAGAUACCAGACAUGAGGAUCACCCAUGUGCCAAAUACGUACAAAUAAAUGUCCCUUGGCAGCUGAGCAAUGUCU”: the “apparent Kd” value by setting is: under setting [3], 14.2 nM; under setting [4], 266 nM.

Regarding “AGCCCUGUGCUAGAUACCAGCUACAUGAGGAUCACCCAUGUGCGUCAGGACUGACUGUGUAGCCCUUGGCAGCUACUCGCAUGUA”, the “apparent Kd” value is, setting by setting: under setting [3], 16.2 nM; under setting [4], 30.9 nM.

On to “CGUAUCGUAACUGAUACCAGUGUACUGACAUGAGGAUCACCCAUGUUGGGUUUUGUUGUACACCCUUGGCAGCAGAAUCGAUACG”, for which the “apparent Kd” value came out at 67 nM under setting [3] and 103 nM under setting [4].

As to “AGAUCUUUCGAAAGAAGGAUAAUGGCUGAUACCAGAGACGAAAGUCUCCCUUGGCAGCAGUGCCAACAUGAGGAUCACCCAUGUA”, the “apparent Kd” value reads like this: under setting [1], 170 nM; under setting [2], 39.7 nM.

For “AGUGUUAUAACUGAUACCAGACUUGCGCUUAAACAUGAGGAUCACCCAUGUAAAAUGGUUGUCCCUUGGCAGCAGAAAAUACACA”, the “apparent Kd” value is 74.1 nM under setting [1] and 21.6 nM under setting [2].

Consider “CCUGCGUUUCUUUUCUUUCGCAGGAAUGAUACCAGUAGGGAAACCUACCCUUGGCAGCAUGGGACAUGAGGAUCACCCAUGUAAU”, for which the “apparent Kd” value under setting [1] stood at 439 nM and the “apparent Kd” value under setting [2] was found to be 89.3 nM.

Turning to “ACGUCCGGUUUACUCGUGGGCAUGGUCGAUACCAGUAUUUUAAUCUACCCUUGGCAGCGACAUGAGGAUCACCCAUGUGCGAAGA”, the “apparent Kd” value was found to be 23.5 nM under setting [3] and 32.4 nM under setting [4].

For the sequence “UGGCAGCACCUCAUGUGCUGCCAAGGUGAUACCAGCAUCGAAAGAUGCCCUUGGCAGCACCAACAUGAGGAUCACCCAUGUAAUA”, the “apparent Kd” value worked out at 165 nM under setting [1] and 152 nM under setting [2].

As to “AAGCUGGGUGUAAAAUAAAUAAUCACUGAUACCAGACUAUGAGAUGUCCCUUGGCAGCAGAAACAUGAGGAUCACCCAUGUAAUA”, the “apparent Kd” value by setting is: under setting [3], 20.7 nM; under setting [4], 21.5 nM.

Regarding “ACUAGUUGUGCAGAUACCAGACAUGAGGAUCACCCAUGUUUGGGAUCUAAUGAUCAUCCUGUCCCUUGGCAGCUGUACAUCUAGA”, the “apparent Kd” value under setting [3] is 103 nM and the “apparent Kd” value under setting [4] was 26.3 nM.

Turning to “ACGAUACGACAUGAGGAUCACCCAUGUGAUACCAGCGUGGAAACACGCCCUUGGCAGCACAAAUACUCCAAUAACGUAUCGAAAA”, the “apparent Kd” value reads like this: under setting [3], 260 nM; under setting [4], 240 nM.

Turning to “CGGUUUGUGAUGGAUACCAGCAGAGAAAAUGUUUAUCCUAACAUGAGGAUCACCCAUGUAUGCCCUUGGCAGCUGUUGUGGGCUG”, the “apparent Kd” value runs as follows: under setting [3], 64.8 nM; under setting [4], 62.1 nM.

Turning to “AUAUGAUCAUACGAUACCAGAAAUGGUAUUCCUUUAUUUCUUACAUGAGGAUCACCCAUGUUCCCUUGGCAGCGUAUGAUCAUAU”, the “apparent Kd” value is, setting by setting: under setting [3], 363 nM; under setting [4], 123 nM.

Take “AUACCUAAUGUUACAUUUUCCUUUUCAGAUACCAGACUUUACGUUGUCCCUUGGCAGCUGUAUCACAUGAGGAUCACCCAUGUUG”: the “apparent Kd” value under setting [1] is 16.6 nM and the “apparent Kd” value under setting [2] worked out at 16.9 nM.

As to “GAUGAACUAUAUGAUACCAGACAACAUGAGGAUCACCCAUGUGAUAGUCGUCCUCUGCCUGUCCCUUGGCAGCGUAUAGUUUAUC”, the “apparent Kd” value under setting [3] was 40.6 nM and the “apparent Kd” value under setting [4] came to 102 nM.

Take “ACGACGCAUAGUGAUACCAGUAGAACAUGAGGAUCACCCAUGUCUGUUAUGUACAAAUACUGCCCUUGGCAGCACUAUGCGUCAG”: the “apparent Kd” value by setting is: under setting [1], 9.79 nM; under setting [2], 10.7 nM.
